Shown are actives, neighbours in structure and some others; about 1.8% of the full set was active somewhere.
DDE Tn6 FP inh = inhibitors of Tn6 peptide binding to human fibrin DD(E); Fibrin DD(E) TRITC-Tn6 fluorescence polarization displacement; inhibition, % at 8.3 µM; actives 0.21% (n = 370,000);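 active = inhibition above a per-campaign cutoff: mean of compounds within control limits plus 3 SD, cut at about 15% in these data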
Target sequence (P02675 whole entry, looked up): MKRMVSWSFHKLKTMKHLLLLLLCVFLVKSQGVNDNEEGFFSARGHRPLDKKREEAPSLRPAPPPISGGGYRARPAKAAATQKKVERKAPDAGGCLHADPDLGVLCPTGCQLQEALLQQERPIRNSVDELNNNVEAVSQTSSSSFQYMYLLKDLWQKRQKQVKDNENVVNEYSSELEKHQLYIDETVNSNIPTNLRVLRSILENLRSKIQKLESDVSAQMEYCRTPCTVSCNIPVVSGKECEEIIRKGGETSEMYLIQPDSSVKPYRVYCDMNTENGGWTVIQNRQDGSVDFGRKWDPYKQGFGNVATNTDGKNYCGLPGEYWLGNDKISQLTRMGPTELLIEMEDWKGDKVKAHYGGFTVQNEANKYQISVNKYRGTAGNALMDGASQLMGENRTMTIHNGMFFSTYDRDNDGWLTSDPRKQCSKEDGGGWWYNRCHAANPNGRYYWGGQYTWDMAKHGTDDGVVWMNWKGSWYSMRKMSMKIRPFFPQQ
GRK2 aptamer HTS = human GRK2 inhibition via aptamer displacement | inhibition of aptamer binding, % at 10 µM | P25098 | bead flow cytometry, FAM-aptamer displacement from GRK2 | actives 0.59% (n = 330,000);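 active = inhibition of aptamer binding above 40%, roughly 3 SD of noise, on plates passing a quality check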;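 also: median bead fluorescence of bound FAM aptamer so fluorescent compounds give negative values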
CAL PDZ FP-1 = blocks peptide binding to human CAL PDZ domain; Q9HD26; purified CAL PDZ, TMR-peptide fluorescence polarization, 1 h; inhibition, % at 20 µM; actives 0.02% (n = 330,000);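 active = highest replicate inhibition of at least 40%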
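material = purified tagged CAL PDZ domain construct (CerCALP) | buffer or medium = sodium phosphate/NaCl buffer pH 7.4 with TCEP, IgG, Thesit | reagent = TMR-labelled reporter peptide T*-PRC34 bound in PDZ groove | incubation = 1 h room-temperature incubation prior to read | measured by = fluorescence polarization (mP) | evaluation = percent inhibition from loss of millipolarization | control set = unlabelled peptide and DMSO controls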
DDE Tn7 FP inh = inhibitors of Tn7 peptide binding to human fibrin DD(E) | inhibition, % at 8.3 µM | AID 720508 | FP displacement of FITC-Tn7 peptide from fibrin DD(E); 0% = median of compound wells per plate | actives 0.13% (n = 370,000) | P02675;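 active = inhibition above the mean of compounds falling within the control limits plus 3 SD of them, cut at about 14% in these data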
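System: human fibrin DD(E); quantity: Fibrin-DD(E) at 2 µM final; also added: fluorescent Tn7 probe at 0.1 µM; compound dosing: single nominal test concentration of 8.3 µM per compound; schedule: 10 min preincubation, 3 h with tracer, room temperature; detection: fluorescence polarization of the labelled Tn7 tracer; repeats: one replicate per compound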
ARNT-TACC3 inh = disruptors of human ARNT/TACC3 interaction; Q9Y6A5; AlphaScreen His-ARNT PAS-B/GST-TACC3 binding, luminescence; TACC3 fragment carries E629A point mutation; inhibition, % at 9.99 µM; actives 0.66% (n = 390,000);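 active = mean inhibition of replicates at least 50% and at least half of replicates each reaching 50%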
CAL PDZ FP-2 = CAL PDZ (human) peptide binding inhibition. Q9HD26. purified CAL PDZ, TMR-peptide fluorescence polarization, 1 h. inhibition, % at 24.9 µM. actives 0.92% (n = 300,000). AID 602252;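 active = mean inhibition of at least 30% with at least half of replicates also reaching 30%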
GRK2 CP1 = human GRK2 inhibition confirmation, cherry pick 1; bead-bound GRK2, FAM-aptamer displacement, flow cytometry; shares compounds with GRK2 aptamer HTS; actives 4% (n = 2,000); aptamer displacement, % at 10 µM;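 active = aptamer displacement above 40%, near three times the noise of non-fluorescent compounds, on plates passing quality checks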;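 also: negative values mostly reflect intrinsic compound fluorescence rather than true enhancement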
Aptamer quench SP = aptamer fluorescence quenching in GRK2 counter-screen; shares compounds with GRK2 aptamer HTS; Carboxyfluorescein RNA aptamer on beads, flow cytometry quenching; hits give low values; fluorescence response (% of DMSO), % at 10 µM; 2,000 tested, under 10 active;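 active = compounds that quench the bead-bound fluorescent RNA probe, cutting fluorescence to under half of the solvent control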;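 also: counterscreen run without GRK2 so only probe quenching by compound is measured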
GRK2 confirm 2 = confirmation of human GRK2 inhibitors binding RNA aptamer site; 360 tested, under 10 active; inhibition of aptamer binding, % at 10 µM; bead-bound GRK2, FAM-aptamer displacement, flow cytometry; AID 504782; shares compounds with GRK2 aptamer HTS;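 active = inhibition of aptamer binding above 40%, about triple the noise seen with nonglowing compounds, on plates passing quality control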;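 also: negative values mostly come from compounds that fluoresce themselves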
FAM quench SP = counter-screen for GRK2 binding hits: quenchers of fluorescent RNA aptamer | 360 tested, under 10 active | carboxyfluorescein RNA aptamer beads, flow cytometry quenching; hits give low values | fluorescence response vs DMSO, % at 10 µM | AID 588494 | shares compounds with GRK2 aptamer HTS;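 active = response vs DMSO under 50%, meaning signal dropped by over half, treated as fluorescence quencher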;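 also: labelled aptamer on streptavidin beads without GRK2 as a quench counter-screen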
Numbers stand for hits.

How did Cc1nn(C)c(C)c1N1C(=O)c2cccc3c(Br)ccc(c23)C1=O do in these assays?
DDE Tn6 FP inh: inactive; GRK2 aptamer HTS: inactive; CAL PDZ FP-1: inactive; DDE Tn7 FP inh: inactive; ARNT-TACC3 inh: inactive; CAL PDZ FP-2: inactive

What do the screens show for `Cc1ccc(-n2ncc(C(=O)O)c2C2CCN(C(=O)OC(C)(C)C)CC2)cc1`?
DDE Tn6 FP inh: inactive; GRK2 aptamer HTS: 43.0; CAL PDZ FP-1: inactive; DDE Tn7 FP inh: inactive; ARNT-TACC3 inh: inactive; CAL PDZ FP-2: inactive; GRK2 CP1: inactive; Aptamer quench SP: inactive

What do the screens show for `O=S(=O)(NC1CC(NS(=O)(=O)OCC(Cl)(Cl)Cl)C2CCCCC12)OCC(Cl)(Cl)Cl` (stereo not drawn)?
GRK2 aptamer HTS: 74.0; CAL PDZ FP-1: inactive; ARNT-TACC3 inh: inactive; CAL PDZ FP-2: inactive; GRK2 CP1: inactive; Aptamer quench SP: inactive

Results for O=C(COC(=O)Cc1cccc(C(F)(F)F)c1)NCc1ccco1 ?
DDE Tn6 FP inh: inactive; GRK2 aptamer HTS: 57; CAL PDZ FP-1: inactive; DDE Tn7 FP inh: inactive; ARNT-TACC3 inh: inactive; CAL PDZ FP-2: inactive; GRK2 CP1: inactive; Aptamer quench SP: inactive

How did Cc1cccc(-n2c(N)c(C(=O)NCCN3CCOCC3)c3nc4ccccc4nc32)c1 do in these assays?
DDE Tn6 FP inh: inactive; GRK2 aptamer HTS: 100; DDE Tn7 FP inh: inactive; GRK2 CP1: inactive; Aptamer quench SP: inactive

Results for O=C(Nc1ccc(F)c(F)c1)c1ccc2c(c1)OCO2 ?
DDE Tn6 FP inh: inactive; GRK2 aptamer HTS: inactive; CAL PDZ FP-1: inactive; DDE Tn7 FP inh: inactive; ARNT-TACC3 inh: inactive; CAL PDZ FP-2: inactive

What do the screens show for `CCCCNC(=O)CNC(=O)c1nn(-c2ccc(OC)cc2)c(=O)c2ccccc12`?
DDE Tn6 FP inh: inactive; GRK2 aptamer HTS: inactive; CAL PDZ FP-1: inactive; DDE Tn7 FP inh: inactive; ARNT-TACC3 inh: inactive; CAL PDZ FP-2: inactive; GRK2 CP1: inactive; Aptamer quench SP: inactive

How did Cc1nn(CC(=O)N(C)Cc2ccc(F)cc2)c(C)c1[N+](=O)[O-] do in these assays?
DDE Tn6 FP inh: inactive; GRK2 aptamer HTS: 100.0; CAL PDZ FP-1: inactive; DDE Tn7 FP inh: inactive; ARNT-TACC3 inh: inactive; CAL PDZ FP-2: inactive; GRK2 confirm 2: inactive; FAM quench SP: inactive

How did COc1cccc(NC(=O)C(OC(=O)c2ccccc2NS(=O)(=O)c2cccs2)c2ccccc2)c1 (stereo not drawn) do in these assays?
DDE Tn6 FP inh: inactive; GRK2 aptamer HTS: 100; CAL PDZ FP-1: inactive; DDE Tn7 FP inh: inactive; CAL PDZ FP-2: inactive; GRK2 CP1: inactive; Aptamer quench SP: inactive

What do the screens show for `O=C1C=C(O)c2cccc3cccc1c23`?
DDE Tn6 FP inh: inactive; GRK2 aptamer HTS: 100; CAL PDZ FP-1: inactive; DDE Tn7 FP inh: inactive; ARNT-TACC3 inh: inactive; CAL PDZ FP-2: inactive; GRK2 CP1: inactive; Aptamer quench SP: inactive

Results for OCC1(CCCc2ccccc2)CCN(Cc2cnc(N3CCOCC3)s2)CC1 ?
DDE Tn6 FP inh: inactive; GRK2 aptamer HTS: inactive; CAL PDZ FP-1: inactive; DDE Tn7 FP inh: inactive; ARNT-TACC3 inh: inactive; GRK2 CP1: inactive; Aptamer quench SP: inactive

Results for O=Cc1c(NCc2ccc(Cl)cc2)c2ccccc2[nH]c1=O ?
DDE Tn6 FP inh: inactive; GRK2 aptamer HTS: 100; CAL PDZ FP-1: inactive; DDE Tn7 FP inh: inactive; ARNT-TACC3 inh: inactive; GRK2 CP1: inactive; Aptamer quench SP: inactive

How did COCCn1c(SCc2cccc([N+](=O)[O-])c2)nc2ccccc2c1=O do in these assays?
DDE Tn6 FP inh: inactive; GRK2 aptamer HTS: inactive; CAL PDZ FP-1: inactive; DDE Tn7 FP inh: inactive; ARNT-TACC3 inh: inactive; CAL PDZ FP-2: inactive

Results for Cc1nn(C(C)C(=O)O)c2ccccc12 (stereo not drawn) ?
DDE Tn6 FP inh: inactive; GRK2 aptamer HTS: inactive; CAL PDZ FP-1: inactive; DDE Tn7 FP inh: inactive; ARNT-TACC3 inh: inactive; CAL PDZ FP-2: inactive

Assay outcomes deposited in PubChem by several laboratories.
